Series [1] has as its target T1, organic cation transporter 1 (Homo sapiens, UniProt O15245).
T1 sequence (O15245 1-554): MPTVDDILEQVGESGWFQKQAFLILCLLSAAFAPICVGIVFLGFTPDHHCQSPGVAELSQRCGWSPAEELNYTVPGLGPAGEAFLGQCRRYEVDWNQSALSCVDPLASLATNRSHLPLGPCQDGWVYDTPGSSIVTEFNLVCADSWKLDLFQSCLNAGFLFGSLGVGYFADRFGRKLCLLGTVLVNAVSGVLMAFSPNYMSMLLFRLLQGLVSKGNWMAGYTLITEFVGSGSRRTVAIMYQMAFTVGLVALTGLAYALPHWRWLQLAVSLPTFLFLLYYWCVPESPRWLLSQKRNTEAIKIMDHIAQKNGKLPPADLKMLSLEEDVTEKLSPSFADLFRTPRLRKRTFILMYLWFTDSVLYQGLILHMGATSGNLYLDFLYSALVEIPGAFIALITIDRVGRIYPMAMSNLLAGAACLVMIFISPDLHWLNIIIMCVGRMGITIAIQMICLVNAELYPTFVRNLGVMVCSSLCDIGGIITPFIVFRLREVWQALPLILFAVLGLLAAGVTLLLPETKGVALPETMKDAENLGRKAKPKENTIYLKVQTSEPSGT
Kind of series: Hepatic uptake transporter substrate assessment, OCT1. Format: in vitro ADME.

The nature of series [2]: Biopharmaceutic properties. Format: physicochemical.
Series [3] deals with P‐glycoprotein (Homo sapiens, UniProt P08183). Kind of series: Efflux transporter substrate assessment in vitro, P-glycoprotein. Format: in vitro ADME.
P‐glycoprotein, sequence (P08183 whole entry): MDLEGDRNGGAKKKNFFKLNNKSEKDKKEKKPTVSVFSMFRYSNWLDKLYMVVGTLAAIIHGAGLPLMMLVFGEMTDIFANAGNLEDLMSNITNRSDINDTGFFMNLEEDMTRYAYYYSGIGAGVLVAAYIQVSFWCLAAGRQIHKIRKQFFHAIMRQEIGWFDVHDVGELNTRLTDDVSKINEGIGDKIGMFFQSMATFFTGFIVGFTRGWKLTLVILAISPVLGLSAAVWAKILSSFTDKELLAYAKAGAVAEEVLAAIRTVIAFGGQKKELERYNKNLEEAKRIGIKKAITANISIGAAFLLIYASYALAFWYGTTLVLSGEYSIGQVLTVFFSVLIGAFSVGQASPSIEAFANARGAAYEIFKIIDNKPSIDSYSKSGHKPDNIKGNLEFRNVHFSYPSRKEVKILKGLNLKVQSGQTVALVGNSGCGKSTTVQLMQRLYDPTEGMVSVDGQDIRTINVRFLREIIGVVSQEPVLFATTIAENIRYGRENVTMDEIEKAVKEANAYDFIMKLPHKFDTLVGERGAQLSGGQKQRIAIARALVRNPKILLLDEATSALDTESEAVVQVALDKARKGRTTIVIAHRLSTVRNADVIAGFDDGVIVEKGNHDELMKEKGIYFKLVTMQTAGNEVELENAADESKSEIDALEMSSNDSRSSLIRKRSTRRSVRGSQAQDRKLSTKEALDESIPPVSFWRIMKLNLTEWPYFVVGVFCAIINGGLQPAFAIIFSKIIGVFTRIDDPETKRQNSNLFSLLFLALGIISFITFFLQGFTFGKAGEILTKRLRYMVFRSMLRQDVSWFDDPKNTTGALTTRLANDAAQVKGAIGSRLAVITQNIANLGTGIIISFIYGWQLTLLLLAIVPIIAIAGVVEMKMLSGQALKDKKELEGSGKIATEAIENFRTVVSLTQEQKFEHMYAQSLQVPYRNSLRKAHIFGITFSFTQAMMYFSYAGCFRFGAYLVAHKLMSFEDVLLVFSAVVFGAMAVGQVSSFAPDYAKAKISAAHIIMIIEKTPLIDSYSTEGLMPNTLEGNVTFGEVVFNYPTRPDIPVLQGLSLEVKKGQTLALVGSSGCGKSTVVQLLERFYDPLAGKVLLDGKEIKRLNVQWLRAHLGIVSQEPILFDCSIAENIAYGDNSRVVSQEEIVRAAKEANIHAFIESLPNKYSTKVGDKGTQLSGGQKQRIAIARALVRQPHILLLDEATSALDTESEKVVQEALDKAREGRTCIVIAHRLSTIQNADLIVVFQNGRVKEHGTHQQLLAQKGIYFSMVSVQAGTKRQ
Series [4] in a line: PBPK model input and disposition parameters.
Series [5] is described as follows: Clarithromycin interaction study. Format: in vivo. Conditions: both, human, plasma, po, 50 mg.
Series [6] is described as follows: Fraction unbound in plasma. Format: in vitro ADME. The settings on record: human.
Series [7] concerns the target T2, breast cancer resistance protein (Homo sapiens, UniProt Q9UNQ0).
T2 sequence (Q9UNQ0 1-655): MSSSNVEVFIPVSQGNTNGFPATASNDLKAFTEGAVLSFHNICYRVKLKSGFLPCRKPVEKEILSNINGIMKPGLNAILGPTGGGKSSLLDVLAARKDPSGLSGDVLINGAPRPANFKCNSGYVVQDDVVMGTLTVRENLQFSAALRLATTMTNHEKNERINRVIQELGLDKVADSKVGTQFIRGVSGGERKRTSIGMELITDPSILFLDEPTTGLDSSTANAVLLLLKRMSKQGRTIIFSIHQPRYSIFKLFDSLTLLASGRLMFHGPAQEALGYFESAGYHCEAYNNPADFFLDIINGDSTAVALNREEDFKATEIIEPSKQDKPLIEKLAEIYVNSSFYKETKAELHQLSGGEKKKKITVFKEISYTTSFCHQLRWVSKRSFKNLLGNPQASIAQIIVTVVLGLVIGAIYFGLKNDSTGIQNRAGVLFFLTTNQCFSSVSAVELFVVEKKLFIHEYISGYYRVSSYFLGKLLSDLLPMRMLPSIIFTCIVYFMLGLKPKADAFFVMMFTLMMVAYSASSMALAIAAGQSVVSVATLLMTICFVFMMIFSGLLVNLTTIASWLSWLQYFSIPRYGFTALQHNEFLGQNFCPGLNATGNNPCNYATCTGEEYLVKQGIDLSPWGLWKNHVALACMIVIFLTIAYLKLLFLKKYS
Kind of series: Efflux transporter substrate assessment in vitro, BCRP. Format: in vitro ADME.

A short description of series [8]: Mass balance study with 14C-labeled abemaciclib. Format: in vivo, human.
For series [9] the following is noted: cited from earlier work.
Series [10] addresses T3, organic anion–transporting polypeptide 1B1 (Homo sapiens, UniProt Q9Y6L6).
T3 sequence (Q9Y6L6 1-691): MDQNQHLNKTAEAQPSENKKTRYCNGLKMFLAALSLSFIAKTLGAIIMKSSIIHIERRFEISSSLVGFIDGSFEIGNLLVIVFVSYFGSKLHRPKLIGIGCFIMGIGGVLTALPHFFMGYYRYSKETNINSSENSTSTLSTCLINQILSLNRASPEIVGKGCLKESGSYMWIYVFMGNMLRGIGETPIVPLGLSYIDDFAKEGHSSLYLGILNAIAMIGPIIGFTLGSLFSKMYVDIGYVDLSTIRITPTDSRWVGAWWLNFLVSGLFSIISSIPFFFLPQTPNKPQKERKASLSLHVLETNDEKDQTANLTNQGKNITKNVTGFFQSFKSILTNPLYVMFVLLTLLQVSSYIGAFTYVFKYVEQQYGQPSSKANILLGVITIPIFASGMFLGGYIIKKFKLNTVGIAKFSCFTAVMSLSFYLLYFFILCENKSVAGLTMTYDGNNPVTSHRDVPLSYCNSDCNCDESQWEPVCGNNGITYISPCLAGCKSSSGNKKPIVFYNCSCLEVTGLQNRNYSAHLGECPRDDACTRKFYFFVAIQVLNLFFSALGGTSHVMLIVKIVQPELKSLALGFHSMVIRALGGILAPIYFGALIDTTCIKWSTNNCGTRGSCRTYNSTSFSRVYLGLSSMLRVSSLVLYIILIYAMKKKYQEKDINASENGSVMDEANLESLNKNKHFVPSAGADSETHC
Kind of series: Hepatic uptake transporter substrate assessment, OATP1B1. Format: in vitro ADME.

The nature of series [11]: Rifampin interaction study. Format: in vivo, human. The procedure, abridged:
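Single oral 200‑mg dose given alone and again with rifampin 600 mg once daily. Plasma levels of parent and active metabolites were measured in both arms, and mean concentration–time profiles are shown with SDs. Cmax and AUC0‑∞ were taken, with Tmax as median (min‑max). The interaction was expressed as with/without‑rifampin ratios of AUC0‑∞ and Cmax.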

The nature of series [12]: Absolute bioavailability. Format: in vivo. Conditions: human, plasma.
Series [13] addresses T4, organic anion–transporting polypeptide 1B3 (Homo sapiens, UniProt Q9NPD5).
T4 sequence (Q9NPD5 1-702): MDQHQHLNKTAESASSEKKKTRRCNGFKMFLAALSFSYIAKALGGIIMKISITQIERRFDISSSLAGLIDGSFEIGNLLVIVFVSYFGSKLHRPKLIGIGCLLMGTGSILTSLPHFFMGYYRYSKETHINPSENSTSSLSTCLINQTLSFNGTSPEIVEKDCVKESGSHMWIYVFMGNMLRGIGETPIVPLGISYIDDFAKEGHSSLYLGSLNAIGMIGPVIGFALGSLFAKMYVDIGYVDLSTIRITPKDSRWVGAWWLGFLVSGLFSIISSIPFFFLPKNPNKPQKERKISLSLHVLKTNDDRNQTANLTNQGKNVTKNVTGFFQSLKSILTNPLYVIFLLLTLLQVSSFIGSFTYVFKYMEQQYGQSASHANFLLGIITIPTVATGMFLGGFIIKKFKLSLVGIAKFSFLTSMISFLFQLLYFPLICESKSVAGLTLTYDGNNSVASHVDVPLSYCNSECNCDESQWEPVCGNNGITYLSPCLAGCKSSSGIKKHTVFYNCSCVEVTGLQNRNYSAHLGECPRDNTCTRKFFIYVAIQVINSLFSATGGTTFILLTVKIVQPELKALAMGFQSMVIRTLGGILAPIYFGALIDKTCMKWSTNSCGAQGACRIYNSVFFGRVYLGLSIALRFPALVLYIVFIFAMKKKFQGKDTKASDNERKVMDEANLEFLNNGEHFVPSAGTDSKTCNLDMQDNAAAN
Kind of series: Hepatic uptake transporter substrate assessment, OATP1B3. Format: in vitro ADME.

For series [14], the system named is CDK4/cyclin D1. The settings on record: read-out: CDK4/cyclin D1 half‐maximal inhibitory concentration, mean ± SD; measured in vitro; cited from earlier work.
Series [15] can be described thus: Measured physicochemical properties.
For series [16] the following is noted: cited from earlier work. The source holds these as a separate data set.
Where [17] appears, read: both, human, plasma, po, 200 mg.

We go through 3 molecules from paper PMC7318171 (Journal of Clinical Pharmacology, 2020).

The term AUC denotes the area under the concentration-time curve, a measure of exposure. High values mean more exposure, low ones less exposure. In general, Cmax refers to the highest concentration seen after dosing. A word on the Tmax: it is the time at which the peak concentration occurs. One may read the half-life as how long it takes for the measured level to halve. Read a high half-life as slow loss. In general, fraction unbound refers to free concentration divided by total concentration. Low values mean little free substance, high ones much free substance. One may read the Vd as the apparent volume that relates the amount in the body to the concentration in plasma or blood. A low value points to confinement near the circulation. The clearance is the rate of elimination divided by the concentration. Higher therefore signals a high capacity for elimination. The term logP denotes a log measure of how a compound divides between an organic and an aqueous phase. A word on the pKa: it is the pH at which an ionisable group is half protonated. As for `CCN1CCN(Cc2ccc(Nc3ncc(F)c(-c4cc(F)c5nc(C)n(C(C)C)c5c4)n3)nc2)CC1` [Abemaciclib], the “substrate of organic cation transporter 1” value in series [1] is on record as “not substrates”. Moreover, in series [2], the “permeability (in words)” value is “high permeability” and the “solubility (in words)” value is given as “high solubility”. Besides, in [3], the “substrate of P‐glycoprotein” value is given as “substrate”. For the same molecule, in [4] (200‐mg dose), the “FG in the PBPK model” value is 0.74. In addition, the “FG (fraction escaping first‐pass metabolism in the gut), calculated” value in series [4] (200‐mg oral dose, equation 5) is on record as “approximately 0.77”. Further, in [4] (200‐mg oral dose, equations 2-4), the “FH (fraction escaping first‐pass metabolism in the liver)” value was determined as 0.64. In series [5], the AUC was […], the peak level (Cmax) was […], the Tmax amounted to […] and the half-life is […]. Moreover, in [6], the fraction unbound stood at 0.0557. Besides, the “substrate of breast cancer resistance protein” value in series [7] is “substrate”. Besides, the “percentage of parent in feces” value in series [8] (14C study) turned out to be 6.76%. Besides, the “radioactivity excreted in urine” value in [8] (human mass balance study) is reported as […]. The molecule also showed a CL renal in series [8] (human, urine, oral, 150 mg) of […]. Moreover, the “Fa (fraction absorbed)” value in series [8] (oral dose, estimated from mass balance study, equation 1) is listed as […]. In addition, the “increase of AUC by a high‐fat and high‐calorie meal” value in [9] (abemaciclib and active species) was 9%. Further, the “time of observed maximum plasma concentration” value in series [9] (oral administration) was […]. For the same molecule, in series [10], the “substrate of organic anion–transporting polypeptide 1B1” value is “not substrates”. In series [11] (setting [17]), the AUC was 4570 ng·h/mL, the concentration peaked (Cmax) at […], the Tmax was found to be […] and the half-life is […]. Also, in series [11] (with rifampin, observed), the “decrease of AUC” value was 95%. Also, in series [12], the half-life was 29.3 h. In addition, in series [12] (iv, 0.4 mg), the Vd worked out at 8.93 L/kg and the clearance was […]. In addition, the “substrate of organic anion–transporting polypeptide 1B3” value in series [13] is “not substrates”. In [14], the IC50 was […]. In [15] (octanol/water), this molecule had a logP of […]. In [15] (pKa 2 (basic)), this molecule yielded a pKa of 4.48.

Consider `COc1ccccc1Oc1c(NS(=O)(=O)c2ccc(C(C)(C)C)cc2)nc(-c2ncccn2)nc1OCCO` [Bosentan], for which the “Cmax ratio with and without ketoconazole” value in series [16] (bosentan 125 mg BID 5 days, ketoconazole 200 mg QD) is 1.62.

Take `Cc1ncc2n1-c1ccc(Cl)cc1C(c1ccccc1F)=NC2` [Midazolam]: the “increase in AUC extrapolated to infinity” value in series [16] (IV midazolam with clarithromycin) is on record as 3.5 fold.
